The test system of one test is BGC-823. The test can be described thus: Antiproliferative activity against human BGC823 cells after 48 hrs by MTT assay. It counts as functional, cell-based. To be noted: BGC-823, 48 h. The method in brief: (§1)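 1×10^4 cells/well seeded and held 24 h at 37 °C, 5% CO2. Viability read after 48 h by MTT (4 h, 37 °C), DMSO solubilization, A570. Three independent experiments, mean ± SD.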
A general note: Tetrazolium dyes change colour on reduction, which living cells bring about.

A further test has as its system HepG2. In words: Antiproliferative activity against human HepG2 cells after 48 hrs by MTT assay. Particulars: HepG2, 48 h. The class given is functional, cell-based. The method in brief: as §1
Test [1] addresses Telomerase reverse transcriptase (Homo sapiens, UniProt O14746). In words: Inhibition of telomerase in human SW1116 cells after 24 hrs by TRAP-PCR-ELISA assay. It counts as cell-based, SW 1116. The method in brief:
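Cells kept in DMEM with 10% FBS, streptomycin and penicillin at 37 °C, 5% CO2. Lysed in RIPA on ice for 30 min, supernatant cleared at 12,000g. Extract used in a TRAP kit, 35 PCR cycles, ELISA read at 490 nm. Mean ± SD.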
(In general: An ELISA detects its analyte on a solid surface through an enzyme-linked reagent.)

For the next test, the system named is HeLa. In words: Antiproliferative activity against human HeLa cells after 48 hrs by MTT assay. The class given is functional, cell-based. The method in brief: as §1
Test [2] in a line: Antiproliferative activity against human SW1116 cells after 48 hrs by MTT assay. The class given is functional, cell-based. Particulars: SW 1116, 48 h. The method in brief: as §1

What is called IC50 is the point on the concentration scale where inhibition reaches its midpoint. Higher therefore signals weaker potency in that assay.

Sequence of Telomerase reverse transcriptase (O14746 whole entry): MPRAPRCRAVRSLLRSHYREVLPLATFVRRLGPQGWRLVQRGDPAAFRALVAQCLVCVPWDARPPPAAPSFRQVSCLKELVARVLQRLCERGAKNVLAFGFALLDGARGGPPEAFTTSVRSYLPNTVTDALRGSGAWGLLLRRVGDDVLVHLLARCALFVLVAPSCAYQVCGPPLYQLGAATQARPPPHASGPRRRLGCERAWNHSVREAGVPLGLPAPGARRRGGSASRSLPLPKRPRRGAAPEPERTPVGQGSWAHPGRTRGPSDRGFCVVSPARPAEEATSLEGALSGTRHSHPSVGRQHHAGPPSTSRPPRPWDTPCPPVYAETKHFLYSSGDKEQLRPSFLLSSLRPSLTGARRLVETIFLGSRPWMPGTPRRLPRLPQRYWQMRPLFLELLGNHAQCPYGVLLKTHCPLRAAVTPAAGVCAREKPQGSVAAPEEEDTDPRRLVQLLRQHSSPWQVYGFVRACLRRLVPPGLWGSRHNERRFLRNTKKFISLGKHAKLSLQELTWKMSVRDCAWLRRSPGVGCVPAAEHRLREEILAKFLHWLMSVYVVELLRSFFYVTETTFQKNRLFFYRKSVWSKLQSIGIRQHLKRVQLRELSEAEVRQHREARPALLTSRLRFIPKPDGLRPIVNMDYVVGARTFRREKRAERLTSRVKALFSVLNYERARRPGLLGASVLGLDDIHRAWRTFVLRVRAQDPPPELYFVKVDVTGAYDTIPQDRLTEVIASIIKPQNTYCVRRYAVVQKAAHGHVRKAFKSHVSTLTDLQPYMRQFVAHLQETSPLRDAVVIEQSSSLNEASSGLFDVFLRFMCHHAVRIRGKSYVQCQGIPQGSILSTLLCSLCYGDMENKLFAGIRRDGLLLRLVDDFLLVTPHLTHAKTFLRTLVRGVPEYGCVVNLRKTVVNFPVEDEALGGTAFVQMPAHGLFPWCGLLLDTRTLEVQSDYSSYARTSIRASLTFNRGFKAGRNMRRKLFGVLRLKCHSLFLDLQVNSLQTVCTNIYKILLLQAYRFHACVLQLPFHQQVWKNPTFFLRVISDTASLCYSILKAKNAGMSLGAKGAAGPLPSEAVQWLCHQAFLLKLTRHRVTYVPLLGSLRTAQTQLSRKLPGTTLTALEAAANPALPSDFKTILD

On to `c1ccc(CSc2nnc(-c3ccc4c(c3)OCCO4)o2)cc1`, for which the 50% inhibitory concentration (IC50) with BGC-823 is 33.6 µM; in the test on HepG2, 32.1 µM; in test [1], 8.21 µM; in the test with HeLa, 40.3 µM; in test [2] it was 31.5 µM.

`Cc1cccc(CSc2nnc(-c3ccc4c(c3)OCCO4)o2)c1`: the IC50 in the test with BGC-823 stood at 31.2 µM; in the test with HepG2, 33.4 µM; in test [1] it was 3.26 µM; with HeLa it was 32.8 µM; in test [2], 27.2 µM.

Turning to `O=[N+]([O-])c1ccc(CSc2nnc(-c3ccc4c(c3)OCCO4)o2)cc1`, the IC50 turned out to be 23 µM in the test with BGC-823; 35.4 µM in the test with HepG2; 2.71 µM in test [1]; 27.5 µM with HeLa; 14.6 µM in test [2].

Take `Fc1ccccc1CSc1nnc(-c2ccc3c(c2)OCCO3)o1`: the IC50 in the test on BGC-823 came to 28.9 µM; in the test on HepG2, 24 µM; in test [1], 2.93 µM; in the test with HeLa, 41.6 µM; in test [2] it was 21.9 µM.

Consider `O=[N+]([O-])c1ccccc1CSc1nnc(-c2ccc3c(c2)OCCO3)o1`, for which the concentration for half-maximal inhibition (IC50) is 23.3 µM in the test on BGC-823; 38.1 µM in the test with HepG2; 12.1 µM in test [1]; 32.7 µM in the test with HeLa; 20.8 µM in test [2].

`Cc1ccc(CSc2nnc(-c3ccc4c(c3)OCCO4)o2)cc1`: the IC50 was determined as 31.6 µM with BGC-823; 41.9 µM in the test with HepG2; 5.04 µM in test [1]; 45.4 µM in the test with HeLa; 32.5 µM in test [2].

For `Fc1ccc(CSc2nnc(-c3ccc4c(c3)OCCO4)o2)cc1`, the IC50 with BGC-823 is 28.7 µM; in the test on HepG2, 38 µM; in test [1], 3.67 µM; with HeLa, 41.2 µM; in test [2] it was 21.6 µM.

Regarding `O=[N+]([O-])c1cccc(CSc2nnc(-c3ccc4c(c3)OCCO4)o2)c1`, the IC50 worked out at 23.7 µM in the test with BGC-823; 38.3 µM with HepG2; 4.65 µM in test [1]; 35.6 µM with HeLa; 30.1 µM in test [2].

As for `Clc1ccc(CSc2nnc(-c3ccc4c(c3)OCCO4)o2)cc1`, the IC50 came to 22.6 µM in the test with BGC-823; 28.8 µM in the test on HepG2; 2.91 µM in test [1]; 28.5 µM with HeLa; 28.4 µM in test [2].

Turning to `Ic1ccc(CSc2nnc(-c3ccc4c(c3)OCCO4)o2)cc1`, the IC50 in the test on BGC-823 stood at 22.7 µM; in the test on HepG2, 31.2 µM; in test [1] it was 3.66 µM; in the test on HeLa, 31.1 µM; in test [2], 29.2 µM.

Turning to `Cc1ccccc1CSc1nnc(-c2ccc3c(c2)OCCO3)o1`, the IC50 came out at 22.6 µM in the test with BGC-823; 22 µM in the test with HepG2; 1.27 µM in test [1]; 19 µM in the test on HeLa; 23.9 µM in test [2].

Take `Brc1ccccc1CSc1nnc(-c2ccc3c(c2)OCCO3)o1`: the IC50 with BGC-823 was 21.2 µM; with HepG2, 19.9 µM; in test [1], 2.02 µM; with HeLa it was 22.4 µM; in test [2], 14.1 µM.

For the compound `Brc1cccc(CSc2nnc(-c3ccc4c(c3)OCCO4)o2)c1`, the IC50 in the test with BGC-823 is 20.6 µM; with HepG2 it was 24.9 µM; in test [1], 2.45 µM; in the test with HeLa, 25.9 µM; in test [2], 20.1 µM.

As to `Brc1ccc(CSc2nnc(-c3ccc4c(c3)OCCO4)o2)cc1`, the IC50 amounted to 22.2 µM in the test on BGC-823; 8.54 µM with HepG2; 1.66 µM in test [1]; 23.6 µM in the test on HeLa; 24.5 µM in test [2].

On to `Clc1ccccc1CSc1nnc(-c2ccc3c(c2)OCCO3)o1`, for which the IC50 with BGC-823 is 22.5 µM; with HepG2, 22.6 µM; in test [1], 5.89 µM; with HeLa it was 36.8 µM; in test [2], 29.5 µM.

Consider `Clc1cccc(CSc2nnc(-c3ccc4c(c3)OCCO4)o2)c1`, for which the IC50 with BGC-823 amounted to 26.9 µM; in the test with HepG2, 33.4 µM; in test [1] it was 2.34 µM; in the test with HeLa, 31.8 µM; in test [2], 25.2 µM.

Regarding `Fc1cccc(F)c1CSc1nnc(-c2ccc3c(c2)OCCO3)o1`, the IC50 is 36.1 µM in the test with BGC-823; 41.6 µM in the test with HepG2; 15.8 µM in test [1]; 43.2 µM in the test with HeLa; 36.3 µM in test [2].

With `Fc1ccc(CSc2nnc(-c3ccc4c(c3)OCCO4)o2)c(F)c1`, the IC50 in the test on BGC-823 was 30.3 µM; with HepG2 it was 38.7 µM; in test [1], 2.44 µM; in the test with HeLa, 41.7 µM; in test [2], 29.6 µM.

Consider `Ic1ccccc1CSc1nnc(-c2ccc3c(c2)OCCO3)o1`, for which the IC50 in the test on BGC-823 was determined as 18.9 µM; in the test with HepG2 it was 7.21 µM; in test [1] it was 1.83 µM; in the test on HeLa, 20 µM; in test [2], 12.2 µM.

As to `O=c1[nH]cc(F)c(=O)[nH]1` [FLUOROURACIL], the IC50 with BGC-823 amounted to 100 µM; with HeLa, 110 µM; in test [2], 95.2 µM.
